NLRP3 yeast inh: NALP3 inflammasome inhibitors in reconstituted yeast, primary screen, luminescence, uHTS. Yeast reconstituted NLRP3/ASC/caspase-1, beta-gal luminescence, 24 h. inhibition, % at 10 µM. 330,000 tested, 0.39% active. AID 2825, 2010;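 active = inhibition of 50% or more; inactive = inhibition below 50%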;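 also: plate controls were induced DMSO wells for no effect and uninduced yeast grown without galactose for full effect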
ALR H2O2 inh: inhibitors of human ALR sulfhydryl oxidase, primary screen, biochemical, H2O2 detection, HRP-luminol luminescence, single point | FAD-linked sulfhydryl oxidase ALR (Homo sapiens), P55789 | purified ALR, DTT oxidation | inhibition, % (test concentration not listed) | 290,000 tested, 3.8% active | AID 485317, 2010;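 active = mean replicate inhibition above about 79%, with every replicate also reaching it, limit read from the data; inconclusive = only one of the two criteria met; inactive = mean below limit and not every replicate reaching it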
Target sequence (P55789 whole entry, looked up): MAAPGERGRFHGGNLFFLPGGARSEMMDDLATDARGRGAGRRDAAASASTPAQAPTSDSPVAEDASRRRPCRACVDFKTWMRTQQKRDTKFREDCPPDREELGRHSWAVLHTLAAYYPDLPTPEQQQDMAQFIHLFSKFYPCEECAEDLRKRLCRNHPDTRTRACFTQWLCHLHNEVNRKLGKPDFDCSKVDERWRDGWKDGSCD
ATG4B inh: ATG4B protease inhibitors, primary screen, biochemical, fluorescence, uHTS | Cysteine protease ATG4B (Homo sapiens), Q9Y4P1 | ATG4B cleavage of LC3-PLA2, NBD-HPC fluorescence, 1 h | inhibition, % at 8.33 µM | 340,000 tested, 0.51% active; in the data active = inhibition above about 40%
Target sequence (Q9Y4P1 whole entry, looked up): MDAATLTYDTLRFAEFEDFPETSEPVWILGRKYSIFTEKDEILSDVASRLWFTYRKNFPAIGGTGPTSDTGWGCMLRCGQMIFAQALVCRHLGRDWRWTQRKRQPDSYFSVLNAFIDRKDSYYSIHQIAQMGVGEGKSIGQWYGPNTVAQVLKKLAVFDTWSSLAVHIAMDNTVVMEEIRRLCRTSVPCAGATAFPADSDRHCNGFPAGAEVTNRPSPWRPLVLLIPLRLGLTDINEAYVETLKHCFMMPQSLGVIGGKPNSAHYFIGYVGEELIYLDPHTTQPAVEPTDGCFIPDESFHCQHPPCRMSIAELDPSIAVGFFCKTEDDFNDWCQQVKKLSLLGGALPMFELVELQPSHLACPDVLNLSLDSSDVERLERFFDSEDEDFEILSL
NALP1 yeast inh: NALP1 inflammasome inhibitors in reconstituted yeast, colorimetric, S. cerevisiae, triplicate retest | S. cerevisiae NALP1/ASC/caspase-1 growth, X-gal OD620, 72 h | inhibition, % at 10 µM | 280,000 tested, 0.61% active | AID 2071, 2009; in the data active = inhibition mostly above about 24%, no sharp cut-off; inactive = mostly below about 32%
Calb FLC: C. albicans growth inhibition with fluconazole, primary screen, CaCi-2 strain, Alamar Blue fluorescence. C. albicans CaCi-2 + fluconazole, 48 h. growth inhibition, % (concentration not given with the values). 300,000 tested, 0.57% active;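 active = growth inhibition above about 58% in most replicates, limit read from the data, passing the limit was not always enough; inconclusive = exactly half the replicates above a set limit; inactive = most replicates below a set limit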;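 also: all wells also contain fluconazole at 8 µg/ml as a sub-toxic cotreatment; 0% = median of DMSO wells and 100% = median of geldanamycin control wells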
UCH37 inh: inhibitors of human UCH37 deubiquitinase, primary screen, biochemical, Ub-AMC cleavage, fluorescence. 330,000 tested, 0.33% active. purified proteasome/UCH37. inhibition, % (concentration not given with the values). Ubiquitin carboxyl-terminal hydrolase isozyme L5 (Homo sapiens), Q9Y5K5;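 active = mean inhibition over replicate wells above about 20%, limit read from the data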;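 also: 0% = compound-free wells with enzyme and 100% = wells lacking proteasome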
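assay system = human UCH37 enzyme supplied as purified proteasome complex | amount = proteasome at 0.15 nM in the dispensed enzyme solution | schedule = 30 min compound-proteasome preincubation then 25 min substrate reaction, room temperature | measured by = fluorescence, ex 355 nm, em 460 nm | benchmarks = no-proteasome wells (full inhibition) and compound-free wells (no inhibition)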
* hit, by the source's call; i = inactive; ? = inconclusive; · = no result shown. An excerpt weighted towards active compounds, which were near 4.8% of everything screened.

SMILES	NLRP3 yeast inh	ALR H2O2 inh	ATG4B inh	NALP1 yeast inh	Calb FLC	UCH37 inh
CCOC(=O)c1[nH]c2ccc(C)cc2c1N=CN(CC)CC	10	99*	-5	-6	9	-2
COCCNC(=O)CSCc1nc(-c2ccc(SC)cc2)oc1C	3	100*	1	-11	3	-4
O=c1c(Cl)c(NN=Cc2ccc(Cl)cc2)cnn1-c1ccccc1	·	·	·	·	·	-53
Cc1ccc(NC2CCCN(C(=O)CN3C(=O)CSC3=O)C2)cc1C (stereo not given)	2	99*	-2	-3	4	5
O=C1CCCCN1CCC(=O)N1CCCC(N2CCN(c3ccccc3)CC2)C1 (stereo not given)	8	93*	3	16	4	-2
COCCn1c(SCC(=O)Nc2cccc(C)c2)nnc1C(C)C	-3	·	9	-7	3	8
c1ccc(-n2cnc3cc(NCc4ccccn4)ccc32)cc1	22	100*	-1	-1	-10	3
Cc1ccc(C(=O)N/N=C/c2c(O)ccc3ccccc23)cn1	5	-19	-22	20	89*	·
Oc1cc2c(cc1C(c1ccc(Br)cc1)N1CCCC1)OCO2 (stereo not given)	44	·	7	43*	·	4
CCOC(=O)C(=O)NNc1ccc(C)cc1	28	100*	6	23	10	0
COc1cc(C=NNC(=O)c2ccccc2)ccc1O	·	·	·	·	·	6
O=C(CSc1nc(O)cc(=O)n1-c1ccccc1)Nc1nc2ccccc2s1	-1	99*	-4	·	-7	6
CCn1c2ccccc2c2cc(NC(=O)C(=O)N3CCOCC3)ccc21	5	91*	-6	-6	32	-32
COc1cc(-c2nc3ccccn3c2N=Cc2ccc(F)cc2)ccc1O	·	·	·	·	·	-202
COc1ccc(C(CCNC(C)c2ccccc2)c2ccc(F)cc2)cc1 (stereo not given)	29	-42	-6	43*	30	7
CN1c2ccsc2/C(=N/Nc2ccccc2)CS1(=O)=O	27	99*	-8	5	-19	·
COc1ccc(C(=O)Nc2ccccc2C(=O)Nc2ccc(C(=O)O)cc2)cc1	3	28	-1	10	16	0
C=CCn1sc(N)c(C(=O)OCC)c1=S	4	99*	-7	-2	-4	-1
COc1cc(C(=O)NN=C2CCS(=O)(=O)c3ccc(F)cc32)cc(OC)c1OC	·	·	·	·	·	6
C/C(=N\NC(=S)Nc1ccc(F)cc1)C1CC1	-13	98*	-12	11	?	·
CCOC(=O)NN=Cc1ccc(Oc2ccccc2)cc1	·	·	·	·	·	6
COC(CNC(=O)c1ccc2c3c(onc13)-c1ccccc1C2=O)OC	21	-6	-4	1	-3	20*
NS(=O)(=O)c1ccc(NN=Cc2ccccc2C(=O)O)c([N+](=O)[O-])c1	·	·	·	·	·	-31
Cc1ccc(S(=O)(=O)Nc2cc3c(C(=O)O)c(C)oc3c3ccccc23)c(C)c1	17	1	-10	9	36	4
Oc1ccc(/C=N/N(c2ccccc2)c2ccccc2)cc1O	7	99*	21	-2	37	·
SMILES	NLRP3 yeast inh	ALR H2O2 inh	ATG4B inh	NALP1 yeast inh	Calb FLC	UCH37 inh
CC1(C)OC(C)(C)/C(=C/Nc2ccc(O)cc2)C1=O	-4	99*	-1	22	12	11
O=c1c(=Cc2cccnc2)sc2nc3ccccc3n12	·	·	·	·	·	-5
COc1cc(C=NNc2ccc(Cl)c(C(=O)O)c2)ccc1OCC(=O)N1C(C)CCCC1C (stereo not given)	·	·	·	·	·	5
Cc1n[nH]c(=S)n1N=Cc1c(O)ccc2ccccc12	·	·	·	·	·	0
CCC(CC)NC(=O)C1CCN(S(=O)(=O)c2cccs2)CC1	14	-4	-11	33*	-10	3
CC(C)c1nnc(NC(=O)C2CCCCC2)s1	40	0	-3	-2	3	2
CC(C)N(C(=S)NC1CC2CCC1C2)c1ccccc1 (stereo not given)	15	-4	-4	1	3	5
N/C(=N\NS(=O)(=O)c1ccccc1Cl)c1ccccn1	-6	83*	5	·	-2	6
O=C(O)CCS(=O)(=O)c1nc(-c2cccs2)cc(C(F)(F)F)n1	-2	97*	8	-18	32	1
CC1(C)OC(c2ccccc2)=C/C(=C/C=N/NC(=O)c2ccncc2)O1	-7	98*	-7	-17	45	·
Cc1ccc(C(=O)CSC2=C(C#N)C(c3ccco3)C3=C(CCCC3=O)N2)cc1 (stereo not given)	15	99*	6	10	29	2
COc1ccnc(N2CCN(c3ccccc3)CC2)c1C#N	33	99*	5	47	79*	1
COc1ccc(C=NNC(=O)C(C)n2cnc3ccccc3c2=O)cc1OC (stereo not given)	·	·	·	·	·	-3
O=C(OCC(=O)N1CCOCC1)c1cc2ccccc2oc1=O	8	0	-4	·	·	-33
O=C(N/N=C/c1ccc(O)cc1)NC12CC3CC(CC(C3)C1)C2	15	93*	-9	12	2	·
Cc1ccc(S(=O)(=O)N=C(c2ccccc2)N(C)S(=O)(=O)c2ccc(C)cc2)cc1	·	·	·	·	·	5
COC(=O)c1cccc2c1-c1ccccc1C2=NNC(N)=O	·	·	·	·	·	3
OC1=C(O)c2nc3ccccc3nc21	6	45	-4	-40	20	3
O=[N+]([O-])c1cc(Br)c(O)c(C=Nc2ccc(N3CCOCC3)cc2)c1	43	12	9	-9	8	9
CN(C)c1ccc(/C(=N\O)c2ccccc2)cc1	19	94*	-2	15	-21	·
Cc1ccc(-c2csc(NN=Cc3ccco3)n2)c(C)c1	·	·	·	·	·	3
Cn1c(-c2ccc3nc(N)sc3c2)nc2cc(N)ccc21	21	99*	-13	-4	4	-107
CCN(CC)c1ccc(C2NC(=O)NC(C)=C2C(=O)Nc2ccccc2)cc1 (stereo not given)	4	99*	-10	1	20	6
COc1ccccc1C=c1sc2nc(-c3ccccc3OC)nn2c1=O	·	·	·	·	·	0
CC1=NN(/C(=N/c2nnc(C)s2)Nc2ccccc2)[C@H](c2ccc(C)cc2)S1	·	·	·	·	·	7
O=C(CSc1ccccn1)NN=Cc1cccc([N+](=O)[O-])c1	·	·	·	·	·	2
CN(C)CCCN1C(=O)c2cc3ccccc3cc2C1=O	2	-31	3	9	0	-123
CC(=NNC(=O)c1cc(C)nc2ccccc12)c1ccco1	·	·	·	·	·	8
Cc1ccc(-c2csc3nc4c5ccccc5c(NCCCN(C)C)nn4c(=O)c23)cc1	18	-39	14	14	78*	i
O=C1CN(C(=O)COC(=O)c2cccs2)c2ccccc2N1	8	·	2	·	·	2
